Results as given in ChEMBL document CHEMBL2062386, “Discovery of LFF571: an investigational agent for Clostridium difficile infection” (J Med Chem, 2012).
In brackets after ≈: the same amount, converted by molar mass.

Tests used:
Assay type in all cases: functional
[1] = test system: Enterococcus faecium; test: Antibacterial activity against Enterococcus faecium 7130724 by broth microdilution method
[2] = test system: Enterococcus faecalis; test: Antibacterial activity against Enterococcus faecalis ATCC 29212 by broth microdilution method
Summary of the method: (§1)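 Broth microdilution MICs were run per CLSI M07-A8 (2009). The strain panel included C. difficile ATCC 43255, E. faecalis ATCC 29212 and S. pyogenes ATCC BAA-595.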

[3] = test system: Staphylococcus aureus; test: Antibacterial activity against Staphylococcus aureus A4.018 by broth microdilution method
[4] = test system: Streptococcus pyogenes; test: Antibacterial activity against Streptococcus pyogenes ATCC BAA-595 by broth microdilution method; summary of the method: as §1
[5] = Antibacterial activity against Clostridium difficile ATCC 43255 by broth microdilution method; settings: Clostridioides difficile; summary of the method: as §1
[6] = test system: Escherichia coli; test: Inhibition of protein synthesis in Escherichia coli S30 extract at 2 uM after 75 mins by luciferase based luminescence assay relative to GE2270A

SMILES | MIC [1] | MIC [2] | MIC [3] | MIC [4] | MIC [5] | inhibition at 2 µM [6]
CNC(=O)C[C@@H]1NC(=O)c2csc(n2)-c2ccc(-c3nc(N(CCCCC(=O)O)C(=O)O[C@@H]4CC[C@@H](C(=O)O)C[C@H]4CCCCC(=O)O)cs3)nc2-c2csc(n2)-c2csc(n2)[C@H]([C@@H](O)c2ccccc2)NC(=O)CNC(=O)c2nc(sc2COC)[C@H](C(C)C)NC(=O)c2nc1sc2C | 4 µg/mL (≈ 2.73 µM) | 4 µg/mL (≈ 2.73 µM) | 8 µg/mL (≈ 5.45 µM) | 4 µg/mL (≈ 2.73 µM) | 0.25 µg/mL (≈ 0.17 µM) | 50%
CNC(=O)C[C@@H]1NC(=O)c2csc(n2)-c2ccc(-c3nc(N(CCCCC(=O)O)C(=O)N[C@H]4CC[C@H](C(=O)O)CC4)cs3)nc2-c2csc(n2)-c2csc(n2)[C@H]([C@@H](O)c2ccccc2)NC(=O)CNC(=O)c2nc(sc2COC)[C@H](C(C)C)NC(=O)c2nc1sc2C | > 32 µg/mL | 16 µg/mL (≈ 11.7 µM) | 16 µg/mL (≈ 11.7 µM) | 32 µg/mL (≈ 23.4 µM) | 1 µg/mL (≈ 0.732 µM) | 30%
CNC(=O)C[C@@H]1NC(=O)c2csc(n2)-c2ccc(-c3nc(N(CCCCC(=O)O)C(=O)[C@H]4CC[C@H]4C(=O)O)cs3)nc2-c2csc(n2)-c2csc(n2)[C@H]([C@@H](O)c2ccccc2)NC(=O)CNC(=O)c2nc(sc2COC)[C@H](C(C)C)NC(=O)c2nc1sc2C | 32 µg/mL (≈ 24.2 µM) | 16 µg/mL (≈ 12.1 µM) | 32 µg/mL (≈ 24.2 µM) | > 32 µg/mL | 4 µg/mL (≈ 3.02 µM) | 30%
CNC(=O)C[C@@H]1NC(=O)c2csc(n2)-c2ccc(-c3nc(N(CCCCC(=O)O)C(=O)C[C@H]4CC[C@H](C(=O)O)CC4)cs3)nc2-c2csc(n2)-c2csc(n2)[C@H]([C@@H](O)c2ccccc2)NC(=O)CNC(=O)c2nc(sc2COC)[C@H](C(C)C)NC(=O)c2nc1sc2C | > 32 µg/mL | 8 µg/mL (≈ 5.86 µM) | 4 µg/mL (≈ 2.93 µM) | 32 µg/mL (≈ 23.4 µM) | 0.25 µg/mL (≈ 0.183 µM) | 30%
CNC(=O)C[C@@H]1NC(=O)c2csc(n2)-c2ccc(-c3nc(N(CCCCC(=O)O)C(=O)O[C@H]4CC[C@](CCCCC(=O)O)(C(=O)O)CC4)cs3)nc2-c2csc(n2)-c2csc(n2)[C@H]([C@@H](O)c2ccccc2)NC(=O)CNC(=O)c2nc(sc2COC)[C@H](C(C)C)NC(=O)c2nc1sc2C | 1 µg/mL (≈ 0.682 µM) | 0.5 µg/mL (≈ 0.341 µM) | 1 µg/mL (≈ 0.682 µM) | 4 µg/mL (≈ 2.73 µM) | 0.03 µg/mL (≈ 0.0205 µM) | 50%
CNC(=O)C[C@@H]1NC(=O)c2csc(n2)-c2ccc(-c3nc(N(CCCC(=O)O)C(=O)CCCC(=O)O)cs3)nc2-c2csc(n2)-c2csc(n2)[C@H]([C@@H](O)c2ccccc2)NC(=O)CNC(=O)c2nc(sc2COC)[C@H](C(C)C)NC(=O)c2nc1sc2C | > 32 µg/mL | > 32 µg/mL | > 32 µg/mL | > 32 µg/mL | > 4 µg/mL | 30%
CNC(=O)C[C@@H]1NC(=O)c2csc(n2)-c2ccc(-c3nc(NC(=O)CC[C@H](CC(=O)O)C(=O)O)cs3)nc2-c2csc(n2)-c2csc(n2)[C@H]([C@@H](O)c2ccccc2)NC(=O)CNC(=O)c2nc(sc2COC)[C@H](C(C)C)NC(=O)c2nc1sc2C | 8 µg/mL (≈ 6.31 µM) | 4 µg/mL (≈ 3.15 µM) | 8 µg/mL (≈ 6.31 µM) | > 32 µg/mL | 4 µg/mL (≈ 3.15 µM) | 30%
CNC(=O)C[C@@H]1NC(=O)c2csc(n2)-c2ccc(-c3nc(N(CCCC(=O)O)C(=O)CCCCC(=O)O)cs3)nc2-c2csc(n2)-c2csc(n2)[C@H]([C@@H](O)c2ccccc2)NC(=O)CNC(=O)c2nc(sc2COC)[C@H](C(C)C)NC(=O)c2nc1sc2C | 32 µg/mL (≈ 24.4 µM) | 32 µg/mL (≈ 24.4 µM) | 16 µg/mL (≈ 12.2 µM) | > 32 µg/mL | 2 µg/mL (≈ 1.53 µM) | 30%
CNC(=O)C[C@@H]1NC(=O)c2csc(n2)-c2ccc(-c3nc(NC(=O)CC[C@@H](CC(=O)O)C(=O)O)cs3)nc2-c2csc(n2)-c2csc(n2)[C@H]([C@@H](O)c2ccccc2)NC(=O)CNC(=O)c2nc(sc2COC)[C@H](C(C)C)NC(=O)c2nc1sc2C | 32 µg/mL (≈ 25.2 µM) | 16 µg/mL (≈ 12.6 µM) | 32 µg/mL (≈ 25.2 µM) | > 32 µg/mL | 4 µg/mL (≈ 3.15 µM) | 30%
CNC(=O)C[C@@H]1NC(=O)c2csc(n2)-c2ccc(-c3nc(N(C)C(=O)CCCC(=O)O)cs3)nc2-c2csc(n2)-c2csc(n2)[C@H]([C@@H](O)c2ccccc2)NC(=O)CNC(=O)c2nc(sc2COC)[C@H](C(C)C)NC(=O)c2nc1sc2C | 4 µg/mL (≈ 3.27 µM) | 2 µg/mL (≈ 1.63 µM) | 2 µg/mL (≈ 1.63 µM) | > 64 µg/mL | – | 30%
CNC(=O)C[C@@H]1NC(=O)c2csc(n2)-c2ccc(-c3nc(N(CCCCC(=O)O)C(=O)O[C@]4(CCCCC(=O)O)CC[C@@H](C(=O)O)CC4)cs3)nc2-c2csc(n2)-c2csc(n2)[C@H]([C@@H](O)c2ccccc2)NC(=O)CNC(=O)c2nc(sc2COC)[C@H](C(C)C)NC(=O)c2nc1sc2C | 8 µg/mL (≈ 5.45 µM) | 4 µg/mL (≈ 2.73 µM) | 8 µg/mL (≈ 5.45 µM) | 16 µg/mL (≈ 10.9 µM) | – | 50%
